Source: ChEMBL document CHEMBL4428055 (J Med Chem, 2016)
Active and inactive are the calls of the source. No cut-off for these calls is given here.

Assays:
[1] = molecular target: T1, Aldo-keto reductase family 1 member C2 (Homo sapiens, UniProt P52895); test: Inhibition of human recombinant AKR1C2 using S-tetralol as substrate assessed as reduction in NADP+-dependent S-tetralol oxidation preincubated for 10 mins followed by protein addition by fluorometric assay
T1 sequence (P52895 whole entry): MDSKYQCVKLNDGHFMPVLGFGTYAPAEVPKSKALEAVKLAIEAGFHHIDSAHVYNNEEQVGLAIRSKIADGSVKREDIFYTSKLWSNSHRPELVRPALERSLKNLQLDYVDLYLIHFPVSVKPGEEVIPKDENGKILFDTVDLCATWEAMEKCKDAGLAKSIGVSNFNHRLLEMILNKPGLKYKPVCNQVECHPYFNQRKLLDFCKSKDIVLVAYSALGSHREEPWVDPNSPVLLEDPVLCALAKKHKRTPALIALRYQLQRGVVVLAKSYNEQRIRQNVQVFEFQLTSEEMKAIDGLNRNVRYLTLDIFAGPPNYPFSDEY

[2] = molecular target: T2, Aldo-keto reductase family 1 member C3 (Homo sapiens, UniProt P42330); test: Inhibition of human recombinant AKR1C3 using S-tetralol as substrate assessed as reduction in NADP+-dependent S-tetralol oxidation preincubated for 10 mins followed by protein addition by fluorometric assay
T2 sequence (P42330 whole entry): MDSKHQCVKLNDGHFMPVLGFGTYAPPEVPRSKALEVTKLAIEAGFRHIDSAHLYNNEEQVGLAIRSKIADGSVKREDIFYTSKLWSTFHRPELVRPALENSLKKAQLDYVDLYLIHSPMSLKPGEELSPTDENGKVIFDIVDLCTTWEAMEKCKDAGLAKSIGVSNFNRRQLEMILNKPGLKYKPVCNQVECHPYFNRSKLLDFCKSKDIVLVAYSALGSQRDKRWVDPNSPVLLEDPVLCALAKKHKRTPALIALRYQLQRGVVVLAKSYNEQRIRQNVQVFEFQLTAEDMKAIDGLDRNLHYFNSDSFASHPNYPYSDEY

[3] = molecular target: T3, Prostaglandin G/H synthase 1 (Ovis aries) (UniProt P05979); conditions: 100 uM
T3 sequence (whole entry): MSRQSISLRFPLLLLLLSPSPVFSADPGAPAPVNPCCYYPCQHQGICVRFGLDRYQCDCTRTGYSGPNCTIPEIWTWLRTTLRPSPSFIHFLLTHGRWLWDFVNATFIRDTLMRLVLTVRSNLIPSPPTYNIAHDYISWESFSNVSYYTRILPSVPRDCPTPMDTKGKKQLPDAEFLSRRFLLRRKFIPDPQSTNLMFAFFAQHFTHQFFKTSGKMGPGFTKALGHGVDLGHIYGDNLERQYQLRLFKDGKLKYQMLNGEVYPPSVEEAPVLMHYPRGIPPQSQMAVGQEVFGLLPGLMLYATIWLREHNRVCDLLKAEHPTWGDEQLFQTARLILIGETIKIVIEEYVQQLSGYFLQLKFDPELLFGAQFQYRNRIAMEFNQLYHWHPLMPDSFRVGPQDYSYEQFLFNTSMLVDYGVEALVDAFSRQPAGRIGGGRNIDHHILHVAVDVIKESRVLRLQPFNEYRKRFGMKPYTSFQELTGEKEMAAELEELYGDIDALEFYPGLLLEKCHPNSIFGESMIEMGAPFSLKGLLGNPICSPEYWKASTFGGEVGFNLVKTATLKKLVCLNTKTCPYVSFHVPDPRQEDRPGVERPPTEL

[4] = molecular target: T4, Prostaglandin G/H synthase 2 (Homo sapiens, UniProt P35354); test: Inhibition of COX2 (unknown origin) using arachidonic acid as substrate assessed as […] by measuring TMPD oxidation preincubated for 5 mins followed by substrate/TMPD addition measured for 5 mins by colorimetric assay
T4 sequence (P35354 whole entry): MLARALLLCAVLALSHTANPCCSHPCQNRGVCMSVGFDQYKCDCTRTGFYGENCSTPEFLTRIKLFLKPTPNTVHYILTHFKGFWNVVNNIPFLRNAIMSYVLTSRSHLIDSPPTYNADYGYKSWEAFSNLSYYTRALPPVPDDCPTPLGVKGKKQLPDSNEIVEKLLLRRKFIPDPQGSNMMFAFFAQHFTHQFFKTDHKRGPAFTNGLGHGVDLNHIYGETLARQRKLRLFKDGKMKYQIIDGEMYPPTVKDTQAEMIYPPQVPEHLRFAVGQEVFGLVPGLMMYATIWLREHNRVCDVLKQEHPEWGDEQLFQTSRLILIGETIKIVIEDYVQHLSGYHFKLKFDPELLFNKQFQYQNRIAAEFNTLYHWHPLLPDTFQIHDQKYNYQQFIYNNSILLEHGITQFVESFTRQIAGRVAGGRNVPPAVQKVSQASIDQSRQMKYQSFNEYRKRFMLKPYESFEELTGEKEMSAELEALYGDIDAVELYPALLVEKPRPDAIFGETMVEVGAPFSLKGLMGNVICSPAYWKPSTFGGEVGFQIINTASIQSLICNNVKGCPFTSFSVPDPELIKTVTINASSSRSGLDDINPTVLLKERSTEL

[5] = molecular target: T5, Androgen receptor (Homo sapiens) (UniProt P10275); test: Effect on 5alpha-DHT-induced activation of AR (unknown origin) expressed in human HeLa13 cells at 10 uM incubated for 20 hrs by luciferase reporter gene assay; format: cell-based
T5 sequence (whole entry): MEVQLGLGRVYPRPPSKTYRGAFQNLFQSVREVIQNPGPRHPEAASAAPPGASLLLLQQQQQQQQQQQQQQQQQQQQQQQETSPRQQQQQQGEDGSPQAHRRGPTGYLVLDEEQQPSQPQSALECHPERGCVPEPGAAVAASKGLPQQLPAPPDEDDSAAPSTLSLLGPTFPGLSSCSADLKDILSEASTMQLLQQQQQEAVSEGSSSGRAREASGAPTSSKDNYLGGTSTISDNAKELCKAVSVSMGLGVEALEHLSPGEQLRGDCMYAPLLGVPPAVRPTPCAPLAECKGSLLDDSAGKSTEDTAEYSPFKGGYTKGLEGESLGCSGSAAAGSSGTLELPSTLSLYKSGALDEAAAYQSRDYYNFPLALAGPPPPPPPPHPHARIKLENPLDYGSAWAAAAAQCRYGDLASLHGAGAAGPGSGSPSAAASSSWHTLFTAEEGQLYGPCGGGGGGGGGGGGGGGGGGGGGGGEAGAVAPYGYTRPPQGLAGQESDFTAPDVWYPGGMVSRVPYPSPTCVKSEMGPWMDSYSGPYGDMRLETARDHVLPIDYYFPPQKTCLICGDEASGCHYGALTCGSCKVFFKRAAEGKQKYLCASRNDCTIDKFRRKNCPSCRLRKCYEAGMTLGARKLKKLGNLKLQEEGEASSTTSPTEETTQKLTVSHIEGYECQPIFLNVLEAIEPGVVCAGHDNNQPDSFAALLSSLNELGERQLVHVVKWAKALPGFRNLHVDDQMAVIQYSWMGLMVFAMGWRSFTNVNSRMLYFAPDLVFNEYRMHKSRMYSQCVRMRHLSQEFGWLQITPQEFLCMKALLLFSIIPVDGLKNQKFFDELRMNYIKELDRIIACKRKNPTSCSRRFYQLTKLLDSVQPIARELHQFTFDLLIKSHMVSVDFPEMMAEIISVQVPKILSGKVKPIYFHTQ
Method in brief: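 HeLa13 cells stably carrying AR and an androgen-response-element luciferase reporter were grown 48 h in phenol-red-free medium with 5% charcoal-stripped FBS. They were plated for 6–7 h, then given fresh medium with 5α-DHT (1 nM in methods; increasing concentrations also tested) plus inhibitor. Luciferase was read after 20 h, as fold induction over untreated cells.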

[6] = molecular target: T6, Prostaglandin G/H synthase 1 (Ovis aries, UniProt P05979); test: Inhibition of COX1 in ram seminal vesicles using arachidonic acid as substrate assessed as reduction in […] by measuring TMPD oxidation preincubated for 5 mins followed by substrate/TMPD addition measured for 5 mins by colorimetric assay
T6 sequence (P05979 whole entry): T3 sequence (whole entry)

[7] = molecular target: T7, Prostaglandin G/H synthase 2 (Homo sapiens) (UniProt P35354); test: Inhibition of COX2 (unknown origin) using arachidonic acid as substrate assessed as reduction in […] by measuring TMPD oxidation at 10 uM preincubated for 5 mins followed by substrate/TMPD addition measured for 5 mins by colorimetric assay
T7 sequence (whole entry): T4 sequence (P35354 whole entry)

| Structure (SMILES) | IC50 [1] [nM] | IC50 [2] [nM] | also measured |
| --- | --- | --- | --- |
| CSc1ccc2cc([C@H](C)C(=O)O)ccc2c1 | 1350 | 70 | – |
| COc1ccc2cc([C@@H](C)C(=O)O)ccc2c1 | 2750 | – | inhibition [3]: < 20%; IC50 ([4]; read-out: IC50): > 25000 nM |
| CC[C@@H](C(=O)O)c1ccc2cc(OC)ccc2c1 | – | – | IC50 [4]: Not Active; Activity [5]: inactive |
| CC[C@H](C(=O)O)c1ccc2cc(OC)ccc2c1 | 1720 | 120 | IC50 [6]: 1930 nM; IC50 [4]: Not Active |
| CCC(C(=O)O)c1ccc2cc(OC)ccc2c1 (racemic) | 7600 | 120 | inhibition [7]: inactive |
| CCc1ccc2cc(C(C)C(=O)O)ccc2c1 (racemic) | 1900 | 120 | – |
| CCC(C(=O)NS(C)(=O)=O)c1ccc2cc(OC)ccc2c1 (racemic) | 34000 | 6000 | – |
| CCOc1ccc2cc(C(C)C(=O)O)ccc2c1 (racemic) | 2400 | 100 | – |
| CSc1ccc2cc(C(C)C(=O)O)ccc2c1 (racemic) | 1500 | 60 | – |
| COc1ccc2cc([C@H](C)C(=O)O)ccc2c1 [NAPROXEN] | – | – | IC50 ([4]; read-out: IC50): 900 nM |
